Screening results as filed in PubChem.
Only a selection was taken, and hits are over-represented in it overall.
E-selectin induc: induces E-selectin expression in human endothelial cells. hit rate 0.37% among 260,000. activation, % at 7.58 µM. P16581. HUVEC E-selectin immunofluorescence imaging; normalized: neutral wells 0, TNF-alpha wells 100;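 active means mean E-selectin-positive cell signal at least 10% of the positive control, reached in at least 60% of replicates, without over 20% cell loss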
Target sequence (P16581 whole entry, looked up): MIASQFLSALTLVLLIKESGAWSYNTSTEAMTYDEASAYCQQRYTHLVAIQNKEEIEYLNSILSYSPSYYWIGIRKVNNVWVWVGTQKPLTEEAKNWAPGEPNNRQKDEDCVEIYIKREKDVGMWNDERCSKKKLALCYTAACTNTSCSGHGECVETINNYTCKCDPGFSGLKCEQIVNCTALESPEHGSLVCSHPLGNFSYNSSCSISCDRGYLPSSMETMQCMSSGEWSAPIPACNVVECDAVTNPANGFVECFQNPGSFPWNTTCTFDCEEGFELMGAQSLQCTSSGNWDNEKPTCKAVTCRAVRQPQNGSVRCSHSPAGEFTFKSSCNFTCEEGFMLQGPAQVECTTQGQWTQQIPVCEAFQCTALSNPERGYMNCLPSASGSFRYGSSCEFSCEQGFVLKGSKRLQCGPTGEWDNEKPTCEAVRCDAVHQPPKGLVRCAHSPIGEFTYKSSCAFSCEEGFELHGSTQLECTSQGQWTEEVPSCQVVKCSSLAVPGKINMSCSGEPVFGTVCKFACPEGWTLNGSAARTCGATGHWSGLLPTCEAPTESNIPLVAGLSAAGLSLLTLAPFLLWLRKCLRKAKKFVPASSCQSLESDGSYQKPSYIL
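assay system = HUVEC, human umbilical vein endothelial cells | input = 3,000 HUVEC seeded per well | medium = EGM-2 growth medium on 0.1% gelatin-coated wells | dosing = one compound dose added by pin transfer | signal = immunofluorescence imaging | read-out basis = % PE-positive cells | control set = TNF-alpha, DMSO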
Of the large screens only hits and unclear results are named; the others gave an inactive call.

Cc1cc(C(=O)Nc2c(C)cccc2C)n(-c2ccccc2)n1	none
Cc1cccc(C)c1OCc1cc(C(=O)NC2CCC2)no1	none
C[C@H](CO)N1C[C@H](C)[C@H](CN(C)C(=O)Nc2ccc(C(F)(F)F)cc2)Oc2ccc(NC(=O)c3ccncc3)cc2CC1=O	none
Cc1ccc(CN2CCNC(=O)C2CC(=O)O)o1 (configuration not stated)	none
COCC#Cc1cnc2c(c1)C(=O)N([C@@H](C)CO)C[C@H](C)[C@@H](CN(C)C)O2	none
CC(C)NC(=O)N(C)C[C@@H]1Oc2ccc(NS(=O)(=O)c3cccs3)cc2CC(=O)N([C@@H](C)CO)C[C@H]1C	E-selectin induc 29
Fc1ccc(N2N=C(c3cccs3)CC2c2ccccc2)cc1 (configuration not stated)	none
Cc1noc(C)c1NC(=O)Nc1ccc2c(c1)CC(=O)N([C@@H](C)CO)C[C@H](C)[C@H](CN(C)Cc1ccc(Oc3ccccc3)cc1)O2	E-selectin induc 398.7
C[C@H]1CN([C@@H](C)CO)C(=O)Cc2cc(NC(=O)c3ccncc3)ccc2O[C@@H]1CN(C)C(=O)Nc1ccc(C(F)(F)F)cc1	none
CCOc1ccc(NC(=O)CC(=O)Nc2ccc(OCC)cc2)cc1	none
C[C@@H]1CN([C@H](C)CO)C(=O)c2cc(NC(=O)Nc3ccc(C(F)(F)F)cc3)ccc2O[C@@H]1CN(C)Cc1ccc(Oc2ccccc2)cc1	none
C[C@@H]1CN([C@H](C)CO)C(=O)c2ccccc2-c2ccccc2CO[C@H]1CN(C)C(=O)[C@H](C)c1ccccc1	none
COc1ccc(NC(=O)Nc2cccc3c2O[C@H](CN(C)C(=O)NC2CCCCC2)[C@@H](C)CN([C@H](C)CO)C3=O)cc1	none
C/C=C/c1cnc2c(c1)C(=O)N([C@H](C)CO)C[C@H](C)[C@@H](CN(C)Cc1ccncc1)O2	none
O=C(c1ccco1)N1CCN(C(=O)c2ccco2)CC1	none
CNC[C@H]1Oc2ccc(NS(=O)(=O)c3ccc(OC)cc3)cc2CC(=O)N([C@@H](C)CO)C[C@@H]1C	E-selectin induc 60
COC1=C/C(=C/c2c(N)n3cc(C)sc3nc2=O)C=CC1=O	none
CO[C@H]1CN(C)C(=O)c2ccc(NC(=O)Nc3ccc(Cl)cc3)cc2OC[C@H](C)N(C(=O)Nc2c(C)noc2C)C[C@H]1C	none
CCCOc1cccc(C2C(C(=O)c3ccco3)=C(O)C(=O)N2CCCn2ccnc2)c1 (configuration not stated)	none
CC(C(=O)N1CCc2ccccc21)N(C)CC(=O)Nc1cccc(F)c1 (configuration not stated)	none
CC(C)CC#Cc1ccc2c(c1)O[C@@H](CN(C)C(=O)C1CC1)[C@H](C)CN([C@H](C)CO)S2(=O)=O	none
CCNC(=O)C[C@@H]1CC[C@H]2[C@@H](COC[C@@H](O)CN2S(=O)(=O)c2ccccc2F)O1	none
COc1ccc(S(=O)(=O)Nc2ccc3c(c2)C(=O)N([C@H](C)CO)C[C@H](C)[C@H](CN(C)C(=O)Nc2cccc4ccccc24)O3)cc1	none
O=C(CSc1ccc(-c2ccco2)nn1)c1cccc([N+](=O)[O-])c1	none
CCCC(=O)Nc1ccc2c(c1)C(=O)N(C)C[C@H](OC)[C@H](C)CN(C(=O)CN(C)C)[C@H](C)CO2	none
C[C@@H]1CN([C@@H](C)CO)C(=O)c2cc(NC(=O)CCCCCC(=O)Nc3ccccc3N)ccc2O[C@@H]1CN(C)C(=O)Nc1ccccc1	none
COc1ccc(C(=O)OCC(=O)NCc2cccs2)c(OC)c1OC	none
O=C(CSc1nnc(-c2ccncc2)o1)c1cccc([N+](=O)[O-])c1	none
Cc1noc(C)c1NC(=O)Nc1ccc2c(c1)CC(=O)N([C@H](C)CO)C[C@@H](C)[C@@H](CN(C)Cc1ccc(Oc3ccccc3)cc1)O2	none
O=C(O)CCSc1nnc(CNc2ccc(Cl)cc2)n1Cc1ccccc1	none
CCCNC(=O)N(C)C[C@H]1Oc2ncc(C3=CCCC3)cc2C(=O)N([C@H](C)CO)C[C@@H]1C	E-selectin induc 134
CCOc1ccc(C2C(C(=O)c3ccco3)=C(O)C(=O)N2Cc2cccnc2)cc1 (configuration not stated)	none
Cc1noc(C)c1NC(=O)Nc1ccc2c(c1)CC(=O)N([C@@H](C)CO)C[C@H](C)[C@@H](CN(C)Cc1ccc(Oc3ccccc3)cc1)O2	none
C[C@H](CO)N1C[C@H](C)[C@H](CN(C)Cc2ccc(Cl)c(Cl)c2)Oc2c(NC(=O)CCCCCC(=O)Nc3ccccc3N)cccc2C1=O	E-selectin induc 410
C[C@@H]1CN([C@@H](C)CO)C(=O)Cc2cc(NC(=O)CCCCCC(=O)Nc3ccccc3N)ccc2O[C@@H]1CN(C)C(=O)Nc1ccc2c(c1)OCO2	E-selectin induc 181
CN1C(=O)c2cc(NC(=O)C3CCC3)ccc2OC[C@H]2O[C@H](CC(=O)NCCc3ccncc3)CC[C@H]21	none
COc1ccc(NC(=O)N(C)C[C@H]2Oc3ccc(NC(=O)c4ccncc4)cc3CC(=O)N([C@@H](C)CO)C[C@H]2C)cc1	none
COc1ccc(NC(=O)N(C)C[C@@H]2Oc3ccc(NC(=O)CCCCCC(=O)Nc4ccccc4N)cc3CC(=O)N([C@@H](C)CO)C[C@@H]2C)cc1	none
C[C@H](CO)N1C[C@H](C)[C@H](CN(C)C(=O)NC2CCCCC2)Oc2c(NC(=O)Nc3ccc(F)cc3)cccc2C1=O	none
Cc1cc(C)c2nc(NC(=O)c3ccc4c(=O)n5c(nc4c3)CCCCC5)sc2c1	E-selectin induc 35
C[C@H](CO)N1C[C@H](C)[C@@H](CN(C)Cc2ccc(-c3ccccc3)cc2)Oc2ccc(NC(=O)Nc3cccc4ccccc34)cc2CC1=O	none
CC(C)NC(=O)N(C)C[C@@H]1Oc2ccc(NS(=O)(=O)c3cccs3)cc2CC(=O)N([C@H](C)CO)C[C@H]1C	none
CCOC(=O)CC1C(=O)NCCN1Cc1cccs1 (configuration not stated)	none
